Measured values from ChEMBL document CHEMBL3870302, “Computer-aided identification, synthesis and evaluation of substituted thienopyrimidines as novel inhibitors of HCV replication” (Eur J Med Chem, 2016).

How the values were obtained:
Hepatitis C virus = assay: Antiviral activity against Hepatitis C virus genotype 1b infected in human HuH5.2 cells after 72 hrs by luciferase reporter gene assay; format: functional, cell-based, Hepacivirus hominis; conditions: Hepatitis C virus, genotype 1b, Huh-5-2, 72 h
Outline: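 Huh 5-2 cells with genotype 1b I389luc-ubi-neo/NS3-3'/5.1 subgenomic replicon, seeded 6 500 cells/well in DMEM/10% FCS without Geneticin, overnight 37 °C. Compound (DMSO stock diluted in medium) in 1:5 four-step or 1:2 eight-step series, 72 h. Cells PBS-washed, lysed 5 min, luciferase luminescence read, converted to % untreated control; EC50 from dose-response curve, mean of ≥2 independent experiments.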

[1] = Cytotoxicity against human HuH5.2 cells assessed as reduction in metabolic activity after 72 hrs by MTS assay; format: toxicity, cell-based, Huh-5-2; conditions: HuH5.2 cells
Outline: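 Run in parallel with the replicon assay: Huh 5-2 replicon cells, 6 500 cells/well, compound series for 72 h at 37 °C, 5% CO2. Medium then replaced with 5% MTS in phenol red-free medium for 1.5 h. Absorbance at 498 nm expressed as % untreated cells; CC50 from dose-response curve as 50% reduction in metabolic activity, mean of ≥2 experiments.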

[2] = Selectivity index, ratio of CC50 for human HuH5.2 cells to EC50 for hepatitis C virus genotype 1b infected in human HuH5.2 cells; format: toxicity, cell-based; conditions: HuH5.2 cells, read-out: Ratio CC50/EC50
Outline: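 Ratio of CC50 (MTS metabolic read-out, 72 h) to EC50 (replicon luciferase read-out, 72 h), both measured in parallel on Huh 5-2 genotype 1b replicon cells.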

[3] = Inhibition of Hepatitis C virus genotype 1b (con1) full length C-terminal His-tagged NS3 helicase expressed in Escherichia coli Rosette(DE3) assessed as inhibition of 5'-Cy5/3'-IAbRQ-labeled DNA unwinding activity by molecular beacon assay; parameters: species or system Hepatitis C virus (isolate Con1)
Outline: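 Molecular beacon unwinding assay: 25 mM MOPS pH 6.5, 1.25 mM MgCl2, 5% DMSO, 5 µg/ml BSA, 0.01% Tween20, 0.05 mM DTT, 5 nM fluorescent DNA substrate, 12.5 nM NS3h, 1 mM ATP.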

[4] = Inhibition of protease domain lacking Hepatitis C virus genotype 1b (con1) C-terminal His-tagged NS3 helicase ATP hydrolysis activity using ATP as substrate preincubated followed by substrate addition measured after 15 mins in presence of poly U RNA by malachite green-based assay; parameters: species or system Hepatitis C virus (isolate Con1)
[5] = Inhibition of Cy5-labeled dT15 DNA binding to Hepatitis C virus genotype 1b (con1) NS3 helicase DNA by fluorescence polarization assay; parameters: species or system Hepatitis C virus (isolate Con1)
Outline: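 Displacement of NS3h from a DNA oligonucleotide, 15 nM NS3h in 25 mM MOPS pH 7.5, 1.25 mM MgCl2, 0.0025 mg/ml BSA, 0.005% Tween20, 0.025 mM DTT.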

[6] = Inhibition of protease domain lacking Hepatitis C virus genotype 1b (con1) C-terminal His-tagged NS3 helicase ATP hydrolysis activity using ATP as substrate preincubated followed by substrate addition measured after 15 mins in absence of poly U RNA by malachite green-based assay; parameters: species or system Hepatitis C virus (isolate Con1)

SMILES | EC50 (Hepatitis C virus) | EC90 (Hepatitis C virus) | CC50 at 72 h [1] | selectivity ratio [2] | IC50 [3] | IC50 [4] | IC50 [5] | IC50 [6]
CCc1sc2ncnc(N/N=C(/C)c3cc(O)ccc3O)c2c1C | 0.803 µM | 1.62 µM | > 292 µM | > 364 | > 1000 µM |  |  | 
O=C(NNc1ncnc2sccc12)c1ccccn1 | 0.314 µM | 0.671 µM | 138 µM | 445 | > 1000 µM |  |  | 
c1ccc2[nH]c(Nc3ncnc4sc5c(c34)CCCC5)nc2c1 | 55.4 µM | > 104 µM | 231 µM | 4.2 | > 1000 µM |  |  | 
O=C(NNc1ncnc2sc3ccccc3c12)c1cnccn1 | 0.0723 µM | 0.192 µM | 1.34 µM | 18.5 | > 1000 µM | > 1000 µM | 949 µM | 
C/C(=N\Nc1ncnc2sc3c(c12)CCCC3)c1ccccc1O | 2.6 µM | 20.1 µM | 154 µM | 59.2 | > 1000 µM | 780 µM | > 1000 µM | 760 µM
c1ccc2c(Nc3ncnc4sc5c(c34)CCCC5)cccc2c1 | 32.4 µM | > 33.5 µM | 281 µM | 8.7 | > 1000 µM |  |  | 
Oc1ccc(O)c(/C=N/Nc2ncnc3sc4c(c23)CCCC4)c1 | 1.17 µM | 2.92 µM | 36.8 µM | 31.5 | > 1000 µM |  |  | 
C/C(=N/Nc1ncnc2sc(C)c(C)c12)c1cc(O)ccc1O | 1.58 µM | 4.65 µM | > 305 µM | > 193 | > 1000 µM |  |  | 
O=S(=O)(NNc1ncnc2sc3c(c12)CCCC3)c1ccccn1 | 42.9 µM | 83.2 µM | 145 µM | 3.4 | > 1000 µM | > 1000 µM | 675 µM | 
C/C(=N/Nc1ncnc2sccc12)c1cc(O)ccc1O | 2.79 µM | 4.55 µM | 226 µM | 81 | 229 µM |  |  | 
C/C(=N\Nc1ncnc2sc3c(c12)CCCC3)c1cnccn1 | 0.355 µM | 2.85 µM | 57.1 µM | 160 | > 1000 µM |  |  | 
O=C(NNc1ncnc2sc3c(c12)CCC3)c1ccccn1 | 0.745 µM | 1.94 µM | 6.61 µM | 8.9 | > 1000 µM |  |  | 
O=C(NNc1ncnc2sc3c(c12)CCCC3)c1cc(O)ccc1O | 0.502 µM | 0.945 µM | 99.9 µM | 199 | > 1000 µM |  |  | 
O=C(NNc1ncnc2sc3c(c12)CCC3)c1ccccc1O | 0.221 µM | 0.352 µM | 119 µM | 538 | 250 µM | 333 µM | > 1000 µM | > 1000 µM
C/C(=N/Nc1ncnc2sc3c(c12)CCC3)c1nc2ccccc2[nH]1 | 0.802 µM | < 2.24 µM | 6.83 µM | 8.3 | > 1000 µM |  |  | 
C/C(=N\Nc1ncnc2sc3c(c12)CCCC3)c1nc2ccccc2[nH]1 | 2.42 µM | 7.06 µM | 37.3 µM | 15.4 | > 1000 µM |  |  | 
C/C(=N\Nc1ncnc2sc3c(c12)CCC3)c1ccccc1O | 1.72 µM | 4.07 µM | 141 µM | 82.9 | > 1000 µM |  |  | 
O=C(NNc1ncnc2sc3c(c12)CCC3)c1nc2ccccc2[nH]1 | 0.594 µM | 1.11 µM | 7.46 µM | 11.6 | > 1000 µM |  |  | 
C/C(=N/Nc1ncnc2sc(Cl)c(C)c12)c1cnccn1 | 0.058 µM | 0.289 µM | 3.13 µM | 53.9 | > 1000 µM |  |  | 
O=C(NNc1ncnc2sc3c(c12)CCCC3)c1ccccn1 | 1.47 µM | 0.819 µM | 7.75 µM | 5.27 | > 1000 µM |  |  | 
